Ecoli tolC = growth inhibitors of E. coli BW25113 tolC mutant | OD615 | growth inhibition, % at 10 µM (by protocol) | 65,000 compounds, 2.2% hits | AID 573;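 active means growth inhibition at or above a cutoff equal to the mean over every tested compound plus 3 SD, cut at about 60% in these data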;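 further: growth measured after 20 h incubation at 37 °C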
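Test system: tolC-deleted E. coli BW25113 | Medium: LB with kanamycin 50 µg/mL | Compound dosing: Single concentration, 10 µM final per compound | Schedule: 37 °C, 20 h exposure | Measured by: OD at 615 nm | Evaluation: Percent growth inhibition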
PostGolgi ctrl = yeast control strain growth, post-Golgi counter-screen; AID 738; 98,000 compounds, 5% hits; efflux-deficient yeast background strain, growth absorbance A615, 16 h; inhibition, % at 10 µM
PostGolgi yeast = growth inhibition of a yeast mutant, post-Golgi transport screen; AID 739; 98,000 compounds, 0.9% hits; inhibition, % at 10 µM; post-Golgi transport phenotypic cell assay;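 further: yeast cells grown in 1536-well plates; yeast grown about 18 h at 30C before absorbance read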
Candida biofilm = kills Candida albicans biofilms; C. albicans biofilm + clotrimazole, Alamar Blue; inhibition, % at 6 µM; 85,000 compounds, 0.14% hits;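 active means inhibition above 20%; inactive means inhibition below 20%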;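 further: preformed 24 hr biofilms exposed to compound for 48 hr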
Pyk2 oligo antag = Pyk2 (human) oligomerization antagonism; Q293 cells, Pyk2 FERM NanoBiT luminescence; hits give low values; Q14289; 99,000 compounds, 0.83% hits; AID 1347419; z-score (the deposit names both 25 µM and 10 µM);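 active means Z-score of -3 or lower, scaled per plate to the spread of control and sample wells; inactive means z-score above -3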;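 further: negative z-score means lost luminescence so less FERM oligomerization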
FAK inh = inhibitors of human focal adhesion kinase. Q05397. biochemical FAK kinase activity assay. inhibition, %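 (tested at 7 µM)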. 97,000 compounds, 0.84% hits. AID 727; in the data active means inhibition above about 19%
Each line names hits and unclear results; the compound was inactive in the other large screens. Most compounds without a hit are left out; they make up all but 6.9% or so of the library. Unless noted, no stated cut-off is given here; in the data, active means inhibition above about 30%; inactive means the rest.

CCc1nc(OCCN(CC)CC)c2oc3ccccc3c2n1	none
O=Cc1ccc2oc3nc4n(c(=O)c3c(=O)c2c1)CCCS4	none (no result: Ecoli tolC)
COc1ccccc1C(=O)Nc1ccc(S(=O)(=O)N2CCc3ccccc32)cc1	PostGolgi ctrl 34 (no result: Ecoli tolC)
Cc1ccc(Nc2c([N+](=O)[O-])cc(C(=O)N3CC(=O)Nc4ccccc43)cc2[N+](=O)[O-])c(C)c1	Pyk2 oligo antag -3.4 (no result: Ecoli tolC, Candida biofilm)
Cc1ccc(C(=O)c2cc(C)sc2NC(=O)CN2CCN(C(=O)c3ccco3)CC2)cc1	PostGolgi ctrl 38
CCOC(=O)c1cc(-c2ccccc2)sc1NC(=O)C(C)Sc1nnnn1C (centres undefined)	PostGolgi ctrl 64, PostGolgi yeast 73
Clc1ccc(OCCn2ccnc2)c(Cl)c1	none
CCCCOC(=O)Nc1ccc(C(=O)OC)cc1	none
Fc1cccc(-c2cc3nc4c(c(N5CCC6(CC5)OCCO6)n3n2)CCCC4)c1	PostGolgi ctrl 81 (no result: FAK inh)
CCN1CCN(C(=O)Nc2cccc3ccccc23)CC1	Pyk2 oligo antag -3.2
c1ccc(-c2cc(-c3nn4c(-c5ccco5)nnc4s3)c3ccccc3n2)cc1	PostGolgi ctrl 38
COc1ccc(C2C(C(=O)Nc3ccccc3)=C(C)N=C3SCC(=O)N32)cc1 (centres undefined)	none (no result: Ecoli tolC, PostGolgi ctrl, PostGolgi yeast)
O=C(COc1cccc2ccccc12)N1CCN(c2ccccc2)CC1	Ecoli tolC 66.3
COc1cccc(-c2nn3c(-c4cccc(C)c4)nnc3s2)c1	PostGolgi ctrl 44 (no result: FAK inh)
CCn1c(SCC(N)=O)nc2c(c1=O)C1(CCCC1)Cc1ccccc1-2	PostGolgi ctrl 50 (no result: Ecoli tolC)
O=C(COc1ncnc2ccc(Br)cc12)Nc1ccc(N2CCOCC2)cc1	none
O=C(NCCCn1ccnc1)c1ccccc1NS(=O)(=O)c1ccc(F)c(F)c1	none (no result: Ecoli tolC, Candida biofilm)
COc1cccc(-c2nnc3sc(-c4ccco4)nn23)c1	none (no result: FAK inh)
CCCOc1ccc(S(=O)(=O)NCc2ccc(OC)cc2)cc1	none
COc1ccccc1N1CCN(C(=O)c2cc(-c3cccs3)on2)CC1	PostGolgi ctrl 50 (no result: FAK inh)
CCOC(=O)c1ccccc1NC(=O)C(C)Oc1ccccc1 (centres undefined)	Ecoli tolC 69
CCOC(=O)c1c(NC(=O)Cc2cccs2)sc2c1CCCC2	PostGolgi ctrl 37
COc1ccc(CN(C#N)c2nc(SC)nc(N(C)C)n2)cc1	PostGolgi ctrl 41
Cc1n[nH]c(=S)n1/N=C/c1ccc(OCc2ccc(Cl)cc2)cc1	none (no result: Ecoli tolC, Candida biofilm)
CCOc1cc(-c2cc(-c3ccc(C)cc3)nc(N)c2C#N)ccc1O	Pyk2 oligo antag -3.8 (no result: Ecoli tolC)
COC(=O)CN1C(=S)N(c2ccc(Cl)cc2)C(=O)C1CC(=O)Nc1ccc(Cl)cc1 (centres undefined)	none (no result: Ecoli tolC, Candida biofilm)
Cc1ccc(-c2csc3ncn(CC(=O)N4CCOCC4)c(=O)c23)cc1C	none (no result: Ecoli tolC)
CC1=NN(c2cccc(C(=O)O)c2)C(=O)/C1=C\C=C\c1ccco1	none (no result: Ecoli tolC, PostGolgi ctrl, PostGolgi yeast)
Cc1nc(N2CCN(Cc3ccccc3)CC2)nc2c1C(=O)CC(c1ccco1)C2 (centres undefined)	Ecoli tolC 79
COc1ccc(-c2[nH]ncc2-c2ccc3c(c2)OCCO3)c(O)c1	Ecoli tolC 98 (no result: Candida biofilm, FAK inh)
CCOc1cc2c3c(c1)C1(OCCO1)C(=O)N3C(C)(C)CC2C (centres undefined)	none
COc1ccc(Nc2nc(NCc3ccco3)nc(N/N=C/c3ccccc3)n2)cc1	Pyk2 oligo antag -3.2 (no result: Ecoli tolC, Candida biofilm)
O=c1[nH]c2ccccc2nc1N1CCOCC1	none (no result: Ecoli tolC)
COC(=O)c1cc2sccc2n1CC(=O)Nc1ccc(OC)c(OC)c1OC	none
CCc1cc(-c2[nH]ncc2-c2ccc3c(c2)OCO3)c(O)cc1O	Ecoli tolC 100 (no result: PostGolgi ctrl, PostGolgi yeast, FAK inh)
CN(C)c1oc(-c2ccccc2Cl)nc1S(=O)(=O)c1ccccc1	PostGolgi ctrl 32 (no result: Pyk2 oligo antag)
Cc1ccc(NC2=CC(=O)C(=O)c3ccccc32)cc1	FAK inh 26 (no result: Ecoli tolC, PostGolgi ctrl, PostGolgi yeast)
c1ccc(-c2nn3c(Cn4cnc5ccccc54)nnc3s2)cc1	none
Cc1cccc(C(C#N)c2nc3ccccc3nc2C(F)(F)F)c1 (centres undefined)	none (no result: Ecoli tolC, PostGolgi ctrl, PostGolgi yeast, Candida biofilm)
COc1ccc(Cc2nc3ccc(S(=O)(=O)N4CCOCC4)cc3[nH]2)cc1OC	none (no result: Ecoli tolC)
Cc1ccc(Cn2c(Cc3ccccc3)nc3ccccc32)cc1	PostGolgi ctrl 32 (no result: Ecoli tolC, Candida biofilm)
Cc1ccc(Cn2nnc3c(=O)n(CC(=O)N4CCCc5ccccc54)cnc32)cc1	none (no result: PostGolgi ctrl, PostGolgi yeast)
COc1ccc(OCCn2cc(/C(N)=N/O)c3ccccc32)cc1	none (no result: Ecoli tolC)
Cc1ccc(S(=O)(=O)N2CCOCC2)cc1C(=O)Nc1c(C)n(C)n(-c2ccccc2)c1=O	none
O=S(=O)(c1ccccc1)N(CC(O)Cn1c2ccccc2c2ccccc21)c1ccccc1 (centres undefined)	none (no result: Ecoli tolC, Candida biofilm)
Cc1nnsc1C(=O)NNS(=O)(=O)c1ccccc1	PostGolgi ctrl 38 (no result: Ecoli tolC)

Compound activity deposited in PubChem BioAssay by several laboratories.
